In ChEMBL document CHEMBL1127367, “Antiproliferative properties of polyamine analogues: a structure-activity study” (J Med Chem, 1994):

Experiments:
[1] = biological target: Spermidine/spermine N(1)-acetyltransferase (SAT) (Mus musculus) (UniProt Q6P8J2+P48026); assay: […] spermidine/spermine N1-Acetyltransferase (SSAT) activity; format: functional; design: concentration or dose not given beside the values
[2] = system: L1210; assay: In vitro inhibition of L1210 growth after 96 hours.; format: functional, cell-based; settings: Mus musculus, L1210, 96 h
How it was run: (§1)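 Log-phase L1210 cultures (0.5–1.0 × 10^5 cells/mL) treated with analogue diluted in sterile water and filter-sterilized. After 48 h, cells were reseeded and grown a further 48 h for the 96 h point. Cells counted by Coulter counter. % growth = (treated − inoculum)/(untreated − inoculum) × 100.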

[3] = system: L1210; assay: Compound level in L1210 cells after 48 hours of incubation at initial concentration of 500 uM is expressed as nmol/10e6 cells; format: functional, Mus musculus; design: unit: nmol/10^6 cells
[4] = system: L1210; assay: Compound was evaluated for its impact on putrescine (Put) levels after 48 hr at concentration 500 uM; format: functional, Mus musculus
[5] = system: L1210; assay: Inhibition of radiolabeled spermidine uptake into L1210 cells in vitro.; format: functional, cell-based, Mus musculus
[6] = system: L1210; assay: Compound level in L1210 cells after 48 hours of incubation at initial concentration of 100 uM is expressed as nmol/10e6 cells; format: functional, Mus musculus; design: unit: nmol/10^6 cells
[7] = biological target: T1, S-adenosylmethionine decarboxylase proenzyme 1 (Mus musculus) (UniProt P0DMN7); assay: Inhibition of S-Adenosyl-methionine decarboxylase (AdoMetDC) activity; format: functional; design: concentration or dose not given beside the values
T1 sequence (whole entry): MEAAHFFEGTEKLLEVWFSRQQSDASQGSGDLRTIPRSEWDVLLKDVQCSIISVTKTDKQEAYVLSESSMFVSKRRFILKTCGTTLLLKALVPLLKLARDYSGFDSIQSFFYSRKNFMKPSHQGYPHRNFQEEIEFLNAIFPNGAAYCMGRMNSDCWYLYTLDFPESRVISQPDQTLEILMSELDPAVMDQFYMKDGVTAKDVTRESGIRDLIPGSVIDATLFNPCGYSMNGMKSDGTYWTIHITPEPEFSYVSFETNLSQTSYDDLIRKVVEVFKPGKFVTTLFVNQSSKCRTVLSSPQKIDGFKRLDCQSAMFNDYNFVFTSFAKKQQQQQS

[8] = system: L1210; assay: Compound was evaluated for its impact on putrescine (Put) levels after 48 hr at concentration 100 uM; format: functional, Mus musculus
[9] = system: L1210; assay: Compound was evaluated for its impact on spermine levels after 48 hr at concentration 100 uM; format: functional, Mus musculus
[10] = biological target: T2, Ornithine decarboxylase (Mus musculus) (UniProt P00860); assay: Inhibition of ornithine decarboxylase (ODC) activity; format: functional; design: concentration or dose not given beside the values
T2 sequence (whole entry): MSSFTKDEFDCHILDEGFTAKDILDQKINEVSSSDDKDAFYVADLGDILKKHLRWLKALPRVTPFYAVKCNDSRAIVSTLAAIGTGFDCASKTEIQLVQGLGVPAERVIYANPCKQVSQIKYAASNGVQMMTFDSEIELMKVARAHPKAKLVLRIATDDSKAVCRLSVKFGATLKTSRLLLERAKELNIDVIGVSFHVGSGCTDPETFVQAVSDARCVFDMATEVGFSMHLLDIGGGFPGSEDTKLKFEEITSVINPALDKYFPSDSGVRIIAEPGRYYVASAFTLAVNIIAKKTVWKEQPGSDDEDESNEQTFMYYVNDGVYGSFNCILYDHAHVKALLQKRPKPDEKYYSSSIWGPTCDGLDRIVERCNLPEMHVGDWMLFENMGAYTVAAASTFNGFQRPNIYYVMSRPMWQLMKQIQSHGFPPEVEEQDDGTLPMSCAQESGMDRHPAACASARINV

[11] = system: L1210; assay: Compound was evaluated for its impact on spermine levels after 48 hr at concentration 500 uM; format: functional, Mus musculus
[12] = system: L1210; assay: In vitro inhibition of L1210 growth after 48 hours.; format: functional, cell-based; settings: Mus musculus, L1210, 48 h; how it was run: as §1
[13] = system: L1210; assay: Compound was evaluated for its impact on spermidine levels after 48 hr at concentration 100 uM; format: functional, Mus musculus
[14] = system: L1210; assay: Compound was evaluated for its impact on spermidine levels after 48 hr at concentration 500 uM; format: functional, Mus musculus
[15] = system: L1210; assay: Compound was evaluated for its impact on spermine […] levels after 48 hr at concentration 500 uM; format: functional, Mus musculus
How it was run: (§2)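 L1210 suspension cultures were grown in RPMI-1640 with 10% NuSerum, 2% HEPES-MOPS and 1 mM aminoguanidine (37 °C, 5% CO2). Log-phase cells were treated for 48 h, then washed twice in cold RPMI-1640 and pelleted. Pellets were extracted with 0.6 N perchloric acid, and supernatants were held at −20 °C until HPLC. Polyamine levels are given as % of untreated controls.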

[16] = system: L1210; assay: Compound level in L1210 cells after 48 hours of incubation at initial concentration of 3 uM is expressed as nmol/10e6 cells; format: functional, Mus musculus
How it was run: (§3)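 Murine L1210 leukemia cells were kept in logarithmic growth as a suspension in RPMI-1640 with 10% NuSerum, 2% HEPES-MOPS buffer and 1 mM aminoguanidine, at 37 °C under 5% CO2. Log-phase cells were exposed to the analogue for 48 h. Intracellular analogue content is reported per 10^6 cells.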

[17] = system: L1210; assay: Compound was evaluated for its impact on spermidine levels after 48 hr at concentration 15 uM; format: functional, Mus musculus; how it was run: as §2
[18] = system: L1210; assay: Compound was evaluated for its impact on spermidine levels after 48 hr at concentration 3 uM; format: functional, Mus musculus; how it was run: as §2
[19] = system: L1210; assay: Compound level in L1210 cells after 48 hours of incubation at initial concentration of 15 uM is expressed as nmol/10e6 cells; format: functional, Mus musculus; how it was run: as §3
[20] = system: L1210; assay: Compound was evaluated for its impact on spermine levels after 48 hr at concentration 3 uM; format: functional, Mus musculus
How it was run: (§4)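 Murine L1210 leukemia cells in log-phase suspension (RPMI-1640, 10% NuSerum, 2% HEPES-MOPS, 1 mM aminoguanidine, 37 °C, 5% CO2) exposed to analogue for 48 h. Cells washed twice in cold RPMI-1640, extracted with 0.6 N perchloric acid, and polyamines quantified by HPLC. Spermine is reported as % of untreated control.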

[21] = system: L1210; assay: Compound was evaluated for its impact on spermine levels after 48 hr at concentration 15 uM; format: functional, Mus musculus; how it was run: as §4
[22] = system: L1210; assay: Compound was evaluated for its impact on putrescine (Put) levels after 48 hr at concentration 15 uM; format: functional, Mus musculus; how it was run: as §2
[23] = system: L1210; assay: Compound was evaluated for its impact on putrescine (Put) levels after 48 hr at concentration 3 uM; format: functional, Mus musculus; how it was run: as §2
[24] = system: L1210; assay: Compound was evaluated for its impact on spermidine levels after 48 hr at concentration 5 uM; format: functional, Mus musculus; how it was run: as §2
[25] = system: L1210; assay: Compound was evaluated for its impact on putrescine (Put) levels after 48 hr at concentration 1 uM; format: functional, Mus musculus; how it was run: as §2
[26] = system: L1210; assay: Compound level in L1210 cells after 48 hours of incubation at initial concentration of 5 uM is expressed as nmol/10e6 cells; format: functional, Mus musculus; how it was run: as §3
[27] = system: L1210; assay: Compound level in L1210 cells after 48 hours of incubation at initial concentration of 1 uM is expressed as nmol/10e6 cells; format: functional, Mus musculus; how it was run: as §3
[28] = system: L1210; assay: Compound was evaluated for its impact on spermidine levels after 48 hr at concentration 1 uM; format: functional, Mus musculus; how it was run: as §2
[29] = biological target: T2, Ornithine decarboxylase (Mus musculus); assay: Effect of compound on ornithine decarboxylase (ODC) activity expressed as percent of untreated control for ODC (1 uM at 4 h(or 48h))
How it was run: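 L1210 cells exposed to 1 μM analogue for 4 h, or for 48 h in some cases. ODC activity measured as 14CO2 released from [14C]carboxyl-labeled L-ornithine and expressed as % of untreated control.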

[30] = system: L1210; assay: Compound was evaluated for its impact on spermine levels after 48 hr at concentration 1 uM; format: functional, Mus musculus; how it was run: as §4
[31] = system: L1210; assay: Compound was evaluated for its impact on spermine levels after 48 hr at concentration 5 uM; format: functional, Mus musculus; how it was run: as §4
[32] = system: L1210; assay: Compound was evaluated for its impact on putrescine (Put) levels after 48 hr at concentration 5 uM; format: functional, Mus musculus; how it was run: as §2
[33] = system: S-adenosylmethionine decarboxylase (Mus musculus); assay: Effect of compound on S-Adenosyl-methionine decarboxylase (AdoMetDC) activity expressed as percent of untreated control for (AdoMetDC) (1 uM at 6 hr)

Chain of Spermidine/spermine N(1)-acetyltransferase (SAT) (Mus musculus) (P48026 whole entry, looked up): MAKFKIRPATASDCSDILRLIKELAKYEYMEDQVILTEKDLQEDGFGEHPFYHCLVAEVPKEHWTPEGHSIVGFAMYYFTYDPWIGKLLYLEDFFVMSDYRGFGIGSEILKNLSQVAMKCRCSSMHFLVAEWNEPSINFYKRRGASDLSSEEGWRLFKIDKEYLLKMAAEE
Chain of Spermidine/spermine N(1)-acetyltransferase (SAT) (Mus musculus) (Q6P8J2 whole entry, looked up): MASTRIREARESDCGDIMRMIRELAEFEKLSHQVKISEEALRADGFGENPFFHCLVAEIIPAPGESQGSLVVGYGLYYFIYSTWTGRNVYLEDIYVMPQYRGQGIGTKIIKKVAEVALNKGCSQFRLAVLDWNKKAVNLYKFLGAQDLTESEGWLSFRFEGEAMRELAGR

Compound | Activity [1] | IC50 [2] | Activity [7] | Activity [10] | IC50 [12] | Activity [3] | Polyamine [4] | Ki [5] | Activity [6] | Polyamine [8] | Polyamine [9] | Polyamine [11] | Polyamine [13] | Polyamine [14] | also measured
CNCCCNCCCCNCCCNC | 300% |  | 40% | 3% | > 100000 nM | 1.24 | 0% | 1100 nM | 1.26 | 0% | 21% |  | 0% | 0% | Polyamine [15]: 24%
CCCNCCCNCCCCNCCCNCCC | 500% |  | 72% | 52% |  |  |  | 2300 nM |  |  |  |  |  |  | Activity [16]: 1.12; Polyamine [17]: 9%; Polyamine [18]: 18%; Activity [19]: 1.09; Polyamine [20]: 64%; Polyamine [21]: 43%; Polyamine [22]: 0%; Polyamine [23]: 0%

Continued, in another order:

Activity [1] | IC50 [2] | Activity [7] | Activity [10] | IC50 [12] | Compound | Activity [3] | Polyamine [4] | Ki [5] | Activity [6] | Polyamine [8] | Polyamine [9] | Polyamine [11] | Polyamine [13] | Polyamine [14] | also measured
140% | 320 nM | 45% | 4% | > 100000 nM | CNCCCCNCCCCNCCCCNC | 1.03 | 0% | 970 nM | 1.49 | 0% | 30% | 27% | 0% | 0% | 
120% | 180 nM | 28% |  | 1000 nM | CCNCCCCNCCCNCCCCNCC |  |  | 4000 nM |  |  |  |  |  |  | Polyamine [24]: 0%; Polyamine [25]: 81%; Activity [26]: 1.5; Activity [27]: 0.76; Polyamine [28]: 41%; Activity [29]: 5%; Polyamine [30]: 52%; Polyamine [31]: 27%; Polyamine [32]: 0%
 | 3000 nM |  | 100% | > 100000 nM | CC(C)(C)NCCCCNCCCCNCCCCNC(C)(C)C |  | 55% | 56000 nM |  | 83% | 94% | 72% | 85% | 58% | Activity [33]: 100%
